From article PMC4635973 (Journal of medicinal chemistry, 2015)
Entries after “also recorded” stand apart in the source; their conditions may differ.

Columns and labels:
[1] = test system: activin A-mediated ovarian cell proliferation; experiment: Ovary ex vivo culture and BrdU assay; type: cell-based, mouse; conditions: 1 nM activin A, ovaries of 4-day-old CD1 mice, 4 days
In short: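 Ovaries from 4-day-old CD1 mice were cultured on 0.4-µm membrane inserts in DMEM/F12 with 0.03% BSA for 4 days. Treatments: 1 nM activin A with DMSO, 200 µM test compound, 4 nM Fst288 or 8 nM inhibin A. Then 10 µM BrdU for 24 h. Genomic DNA (150 ng, heat-denatured) was dot-blotted, probed with anti-BrdU and HRP secondary, detected by ECL and quantified by densitometry. Three independent experiments; one-way ANOVA with Tukey test.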

[2] = test system: activin A-stimulated FSHβ promoter activation in −338FSHβ-luc LβT2 cells; experiment: −338FSHβ-Luc LβT2 cell luciferase assay; type: cell-based; conditions: Mus musculus, 6 h, read-out: IC50 for activin A (selectivity test)
[3] = test system: activin-stimulated FSH in ovariectomized mice; experiment: Serum FSH in ovariectomized mice; type: in vivo, mouse; conditions: 15 mg/kg s.c. every 12 h, 4 doses
In short: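 Ovariectomized 12-week-old CD1 mice received s.c. test compound (15, 30 or 60 mg/kg) or vehicle (TBS or DMSO) twice daily for 2 days (4 doses). Fst288 control: 200 µg/kg, 3 doses. Serum FSH was measured by ELISA (sensitivity 0.35mIU/mL, 450 nm) as % of vehicle mean. 5–7 mice per group, 10 controls; one-way ANOVA with Tukey test.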

ovariectomized mice = experiment: Kidney and liver histology and behavior of treated ovariectomized mice; type: in vivo, mouse
In short: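 Ovariectomized 12-week-old CD1 mice received s.c. vehicle or 60 mg/kg test compound twice daily for 2 days (4 doses). Kidney and liver were fixed in Modified Davidson's fixative for 5 days at 4 °C, embedded in paraffin and stained with H&E.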

[4] = target: T1, activin A/ActRIIA-ECD complex binding to ALK4-ECD-Fc (Homo sapiens, UniProt P08476); experiment: Blitz competition binding: activin A/ActRIIA-ECD complex with ALK4-ECD-Fc; conditions: 25 µM compound, complex 1.6 µM
T1 sequence (P08476 311-426): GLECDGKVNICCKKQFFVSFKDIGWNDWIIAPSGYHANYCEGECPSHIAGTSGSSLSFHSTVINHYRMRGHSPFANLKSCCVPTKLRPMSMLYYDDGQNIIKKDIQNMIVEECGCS
In short: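 ALK4-ECD-Fc (50 ng/mL) was immobilized on a protein A Blitz biosensor for 120 s. Activin A and ActRIIA-ECD were premixed 1:2 molar, final 1.6 µM in PBS. The sensor was dipped into this complex with solvent or test compound (0.4, 1.6, 6.25, 25 µM) for 120 s association, then 120 s dissociation in PBS. Real-time wavelength shift recorded.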

[5] = target: T2, activin A binding to ActRIIA-ECD-Fc (Homo sapiens, UniProt P08476); experiment: Blitz competition binding: activin A with ActRIIA-ECD-Fc; conditions: 25 µM compound, activin A 1.6 µM
T2 sequence (P08476 311-426): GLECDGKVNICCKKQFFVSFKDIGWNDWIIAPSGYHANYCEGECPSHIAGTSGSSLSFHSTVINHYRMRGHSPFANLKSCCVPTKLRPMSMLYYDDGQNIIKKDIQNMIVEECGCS
In short: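 Protein A biosensor (Blitz) loaded with ActRIIA-ECD-Fc, then dipped into activin A (final 1.6 µM) with solvent control or a single 25 µM test compound. Association was 120 s and dissociation 120 s in PBS. Real-time wavelength shift recorded.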

[6] = target: T3, myostatin/ActRIIA-ECD complex binding with ALK4-ECD-Fc (Homo sapiens, UniProt O14793); experiment: Blitz competition binding: myostatin/ActRIIA-ECD complex with ALK4-ECD-Fc; conditions: 25 µM compound
T3 sequence (O14793 267-375): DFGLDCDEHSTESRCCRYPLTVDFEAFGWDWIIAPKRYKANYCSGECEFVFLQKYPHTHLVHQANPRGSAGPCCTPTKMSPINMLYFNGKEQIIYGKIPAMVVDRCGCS
In short: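 Myostatin and ActRIIA-ECD were premixed 1:2 molar, final 1.6 µM in PBS. Binding was to ALK4-ECD-Fc immobilized on a protein A Blitz biosensor (50 ng/mL, 120 s). Sensor dipped into complex with solvent or 25 µM test compound; 120 s association, 120 s dissociation in PBS. Wavelength shift recorded.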

[7] = test system: myostatin signaling in the −338FSHβ-Luc LβT2 cell line; experiment: −338FSHβ-Luc LβT2 cell luciferase assay; type: cell-based, mouse; conditions: −338FSHβ-Luc LβT2 luciferase assay
In short: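 Stably transfected −338FSHβ-Luc LβT2 cells (5 × 10^4/well) were treated for 6 h at 37 °C in serum-free, phenol red-free DMEM-F12 with 1% P/S. Treatments: 0.2 nM activin A or 0.2 nM myostatin with DMSO or a test-compound dilution series. Luciferase measured in lysates. Triplicates in three experiments. IC50 from sigmoidal variable-slope fit, reported as means ± SD.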

| Molecule | Inhibition of exogenous activin A-mediated ovarian cell proliferation (BrdU) ([1]; 200 µM compound) | IC50 [2] [µM] | Effect on serum FSH levels compared with control [3] | Histopathology of the kidney and liver tissue (H&E) (ovariectomized mice; 60 mg/kg s.c. twice daily, 4 doses, ovariectomized mice) | Behavior after injection (ovariectomized mice; s.c. injection, ovariectomized mice) | Adverse effects in efficacy studies (ovariectomized mice; treated mice, efficacy studies) | Antagonism of activin A/ActRIIA-ECD complex binding with ALK4-ECD-Fc [4] | Interference with activin A binding with ActRIIA-ECD-Fc [5] | Blocking of myostatin/ActRIIA complex binding with ALK4 [6] | Selectivity, IC50 for activin A versus IC50 for myostatin [7] [fold] | Inhibition of exogenous activin A-mediated ovarian cell proliferation (BrdU) ([1]; 8 nM) |
| --- | --- | --- | --- | --- | --- | --- | --- | --- | --- | --- | --- |
| CC(C)(O)C#Cc1ccc(CN2CCC[C@@H](CCC(=O)N3CCOCC3)C2)s1 [NUCC-474] | only partially inhibited | – | – | – | – | – | – | – | – | – | – |
| CCn1c(-c2cccnc2)nc2cc(NC(=O)COC)cc(C(=O)NCc3ccccc3)c21 [NUCC-555] | completely inhibited | 5.37 ± 4.01 | no significant effect | unchanged | normal behavior | No adverse effects | nearly complete antagonist; also recorded: completely blocked | weakly interfere | no blocking activity | ~10 | – |
| inhibin A: Purified inhibin A, naturally occurring activin antagonist, positive control in ovary culture (protein, UniProt P05111 233-366; P08476 311-426, looked up) Inhibin alpha chain: STPLMSWPWSPSALRLLQRPPEEPAAHANCHRVALNISFQELGWERWIVYPPSFIFHYCHGGCGLHIPPNLSLPVPGAPPTPAQPYSLLPGAQPCCAALPGTMRPLHVRTTSDGGYSFKYETVPNLLTQHCACI Inhibin beta A chain: GLECDGKVNICCKKQFFVSFKDIGWNDWIIAPSGYHANYCEGECPSHIAGTSGSSLSFHSTVINHYRMRGHSPFANLKSCCVPTKLRPMSMLYYDDGQNIIKKDIQNMIVEECGCS | – | – | – | – | – | – | – | – | – | – | completely inhibited |
